Measurements from PubChem BioAssay.
The source made the active and inactive calls.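 How the source made its calls, unless noted: active means Her2 level under about 52% in both replicate screens, with viability over 70% of control (limit read from the data); inconclusive means Her2 under the limit in one screen only, or viability under 70%; inactive means Her2 level above the set limit.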

Experiments:
[1] = reducers of endogenous Her2 protein level, primary screen, SKBR3 breast tumor cells, AlphaScreen, ATP viability (AID 461); settings: 18-24 h, measured here: SKBR3 viability, ATP luminescence, at 10 µM;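 on Her2 level: lower value means less Her2 protein in the cells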;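 on viability: percent of carrier control wells set as 100% viability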
[2] = target: Receptor tyrosine-protein kinase erbB-2 (Homo sapiens) (UniProt P04626); experiment: as above; settings: 18-24 h, at 10 µM, stronger effect = lower value
[3] = SK-BR-3 cell growth inhibitors, pilot screen, 24 h, human (AID 572;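 active means viability at or below 10% of carrier control in both of two separate runs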;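 further: compound exposure lasted between 18 and 24 h rather than exactly 24 h; 100% = carrier-treated control wells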); settings: SK-BR-3 viability, CellTiter-Glo luminescence, at 10 µM, stronger effect = lower value
[4] = HUVEC growth inhibition – cell-based, human, primary screen (AID 575;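 active means viability at or below 30% in both replicate assays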;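 further: 100% = median of untreated cell wells with 0.1% DMSO on each plate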); settings: HUVEC proliferation, CellTiter-Glo luminescence, 72 h; at 10 µM; stronger effect = lower value
Procedure, shortened: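 System – primary HUVEC, no more than 12 passages · Medium – Low-serum (2% FBS) EBM, supplemented · Times – 72 h exposure, 37 °C, 5% CO2, 30 min RT equilibration · Measured by – luminescent ATP assay · Read-out – % viability relative to median vehicle-well signal on each plate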

[5] = growth inhibitors of H69AR lung tumor, primary screen, human, duplicate replicates (AID 580;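 active means viability at or under a set limit in both replicates, limit being median viability minus 3 SD, cut at about 48% in these data, passing the limit was not always enough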;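 further: 100% = mean luminescence of untreated wells and 0% = no signal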); settings: H69AR lung tumor cells viability, ATP luminescence, 72 h; at 10 µM; stronger effect = lower value
[6] = reversal of MRP1-mediated doxorubicin resistance, pilot screen, H69AR cells, doxorubicin co-treatment (AID 601;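 active means viability loss from added drug above about 55%, and viability with drug at most 40%, in both replicates, limit read from the data, passing the limit was not always enough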); settings: CellTiter-Glo, 72 h, at 10 µM; for differential viability (reversal): stronger effect = higher value
[7] = 384-well plate pilot, post-Golgi transport modulator project, inhibition of yeast transport mutant growth (AID 636; in the data active means inhibition above about 31%); settings: absorbance 615 nm, about 18 h, stronger effect = higher value
[8] = growth suppression of yeast trafficking mutant, preliminary HTS, modulators of trafficking downstream of Golgi apparatus project, 1536-format plate, OD 615 nm (AID 637; in the data active means inhibition above about 30%); settings: yeast transport mutant growth, absorbance 615 nm, 18 h; stronger effect = higher value
[9] = H69AR cells + 2 uM doxorubicin, measured here: viability with 2 uM doxorubicin, stronger effect = lower value
[10] = H69AR cells, compound alone cytotoxicity

Receptor tyrosine-protein kinase erbB-2 (Homo sapiens), sequence (P04626 whole entry, looked up): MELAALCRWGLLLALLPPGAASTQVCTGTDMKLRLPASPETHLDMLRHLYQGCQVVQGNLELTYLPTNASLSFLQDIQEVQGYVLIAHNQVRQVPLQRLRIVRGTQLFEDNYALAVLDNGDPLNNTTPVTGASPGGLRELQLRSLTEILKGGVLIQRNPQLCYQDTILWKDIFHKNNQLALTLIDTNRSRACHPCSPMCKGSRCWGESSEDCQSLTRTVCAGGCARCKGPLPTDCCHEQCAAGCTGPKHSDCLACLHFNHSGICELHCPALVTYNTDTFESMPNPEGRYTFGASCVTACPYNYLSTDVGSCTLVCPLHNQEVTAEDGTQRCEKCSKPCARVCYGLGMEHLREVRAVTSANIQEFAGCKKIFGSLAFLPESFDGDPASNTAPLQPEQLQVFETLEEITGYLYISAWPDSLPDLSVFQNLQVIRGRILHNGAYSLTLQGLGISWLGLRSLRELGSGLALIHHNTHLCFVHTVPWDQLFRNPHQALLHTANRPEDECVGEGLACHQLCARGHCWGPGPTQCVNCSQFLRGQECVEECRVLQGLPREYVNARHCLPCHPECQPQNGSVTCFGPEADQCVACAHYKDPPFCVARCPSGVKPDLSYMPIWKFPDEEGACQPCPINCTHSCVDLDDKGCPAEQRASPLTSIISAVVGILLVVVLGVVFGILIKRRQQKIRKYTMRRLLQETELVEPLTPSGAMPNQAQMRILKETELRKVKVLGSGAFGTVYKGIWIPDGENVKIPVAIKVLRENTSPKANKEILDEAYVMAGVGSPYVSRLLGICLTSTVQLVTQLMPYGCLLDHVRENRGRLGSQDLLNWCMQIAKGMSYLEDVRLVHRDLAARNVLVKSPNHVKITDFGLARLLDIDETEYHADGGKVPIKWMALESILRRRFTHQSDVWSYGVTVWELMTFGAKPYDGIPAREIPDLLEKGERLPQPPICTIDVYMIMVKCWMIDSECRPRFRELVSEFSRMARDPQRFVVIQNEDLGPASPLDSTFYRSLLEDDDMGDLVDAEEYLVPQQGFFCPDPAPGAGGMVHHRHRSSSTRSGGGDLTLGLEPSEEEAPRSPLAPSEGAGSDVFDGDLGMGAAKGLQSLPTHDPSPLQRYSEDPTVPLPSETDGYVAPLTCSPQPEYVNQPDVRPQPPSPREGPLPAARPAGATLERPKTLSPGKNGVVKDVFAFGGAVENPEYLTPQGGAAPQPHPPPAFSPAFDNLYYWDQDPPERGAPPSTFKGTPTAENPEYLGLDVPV

| SMILES | viability [1] [%] | Her2 level [2] | viability [3] | viability [4] | viability [5] | differential viability (reversal) ([6]; H69AR cells + 2 uM doxorubicin) | viability [6, 9] [%] | viability [6, 10] [%] | inhibition [7] | inhibition [8] |
| --- | --- | --- | --- | --- | --- | --- | --- | --- | --- | --- |
| Cc1ccc2nsnc2c1S(=O)(=O)N(Cc1cc2cccc(C)c2[nH]c1=O)CC1CCCO1 (stereo not given) | 81.5 | 89% (inactive) | 81.5% (inactive) | 82.3% (inactive) | 21.4% (active) | 0% (inactive) | 21.4 | 21.4 | -5.6% (inactive) | -0.66% (inactive) |
| O=C(CSc1nc2ccccc2c(=O)n1CCC(=O)N1CCCCC1)NCc1ccccc1 | 102 | 80% (inactive) | 102% (inactive) | 99.5% (inactive) | 81.8% (inactive) | -13.3% (inactive) | 95.1 | 81.8 | -1.84% (inactive) | -2.86% (inactive) |
| COc1cc(C2c3c(oc4c(C)cc(C)cc4c3=O)C(=O)N2Cc2cccnc2)cc(OC)c1OC (stereo not given) | 110 | 114% (inactive) | 110% (inactive) | 97.6% (inactive) | 110% (inactive) | 6.48% (inactive) | 104 | 110 | 1.33% (inactive) | -3.06% (inactive) |
| CCC(=O)N1CCNC(=O)C1CC(=O)Nc1ccc(C)c(Cl)c1 (stereo not given) | 97 | 122% (inactive) | 97% (inactive) | 94.2% (inactive) | 95.8% (inactive) | 4.98% (inactive) | 90.8 | 95.8 | -2.8% (inactive) | -0.48% (inactive) |
| O=C(C1CCC(N2C(=O)C3CC=CCC3C2=O)CC1)N1CCCCC1 (stereo not given) | 75.5 | 113% (inactive) | 75.5% (inactive) | 96.3% (inactive) | 91.8% (inactive) | 8.11% (inactive) | 83.7 | 91.8 | 0.64% (inactive) | -5.83% (inactive) |
| COc1ccc(NS(=O)(=O)c2c(C)[nH]c(=O)[nH]c2=O)c(OC)c1 | 88.5 | 91% (inactive) | 88.5% (inactive) | 97.9% (inactive) | 90.8% (inactive) | 1.25% (inactive) | 89.5 | 90.8 | -0.39% (inactive) | -4% (inactive) |
| COc1ccc(C(C)=O)c(OC(=O)c2ccc(OC)c(OC)c2)c1 | 104 | 88.5% (inactive) | 104% (inactive) | 92.8% (inactive) | 98.6% (inactive) | 1.11% (inactive) | 97.5 | 98.6 | -6.4% (inactive) | -3.33% (inactive) |
| Cn1c(SCc2ccc3c(c2)OCO3)nnc1-c1ccccc1 | 99.5 | 108% (inactive) | 99.5% (inactive) | 99.1% (inactive) | 96.2% (inactive) | 11.7% (inactive) | 84.4 | 96.2 | 1.45% (inactive) | -1.11% (inactive) |
| CCc1cc(C(=O)OC)c(NC(=O)CCC(=O)O)s1 | 96.5 | 96% (inactive) | 96.5% (inactive) | 87.6% (inactive) | 107% (inactive) | 17.8% (inactive) | 89.1 | 107 | -2.53% (inactive) | 0% (inactive) |
| OC(CNCC1COc2ccccc2O1)COCc1cccs1 (stereo not given) | 98 | 89.5% (inactive) | 98% (inactive) | 87.5% (inactive) | 83.1% (inactive) | 0.95% (inactive) | 82.1 | 83.1 | -2.08% (inactive) | -7.94% (inactive) |
| CCOC(=O)c1cc(C)n(CCCN2CCOCC2)c1C | 90.5 | 85% (inactive) | 90.5% (inactive) | 92.4% (inactive) | 91.1% (inactive) | -4.19% (inactive) | 95.2 | 91.1 | -0.66% (inactive) | 1.11% (inactive) |
| CC(C)(C)n1ncc2c(=O)n(CC(=O)NCc3ccco3)cnc21 | 91.5 | 94% (inactive) | 91.5% (inactive) | 111% (inactive) | 68.5% (inactive) | -12.3% (inactive) | 80.8 | 68.5 | -1.45% (inactive) | -10.5% (inactive) |
| CC1CCCC(C)N1C(=O)COC(=O)c1ccc[nH]c1=O (stereo not given) | 102 | 86% (inactive) | 102% (inactive) | 95.9% (inactive) | 97.7% (inactive) | -5.21% (inactive) | 103 | 97.7 | -4.49% (inactive) | 1.67% (inactive) |
| COc1ccc(NC(=O)CS(=O)CC(=O)Nc2cc(Cl)ccc2OC)cc1 (stereo not given) | 91.5 | 106% (inactive) | 91.5% (inactive) | 80.8% (inactive) | 90.9% (inactive) | -1.21% (inactive) | 92.1 | 90.9 | -4.36% (inactive) | -3.67% (inactive) |
| C=CCn1c(C)cc(C(=O)CSc2nc3ccccc3c(=O)[nH]2)c1C | 90.5 | 92.5% (inactive) | 90.5% (inactive) | 61.5% (inactive) | 77.8% (inactive) | -4.06% (inactive) | 81.8 | 77.8 | 54.1% (active) | 37.6% (active) |
| COc1ccc(-n2nc(C(=O)Nc3ccc4c(c3)OCO4)c3c4ccccc4n(C)c3c2=O)cc1 | 99 | 88.5% (inactive) | 99% (inactive) | 98% (inactive) | 92.6% (inactive) | -10.9% (inactive) | 104 | 92.6 | -3.03% (inactive) | -1.45% (inactive) |
| Cc1cc(C)c(C)c(S(=O)(=O)Nc2ccc(O)cc2)c1C | 100 | 87.5% (inactive) | 100% (inactive) | 96.6% (inactive) | 96.8% (inactive) | 14.1% (inactive) | 82.7 | 96.8 | -4.4% (inactive) | -1.61% (inactive) |
| CN(C1CCS(=O)(=O)C1)S(=O)(=O)c1cccc2nsnc12 (stereo not given) | 104 | 100% (inactive) | 104% (inactive) | 107% (inactive) | 107% (inactive) | 6.67% (inactive) | 100 | 107 | -6.58% (inactive) | -2.7% (inactive) |
| COc1ccc2cc(C#N)c(SCC(=O)N3CCCC3)nc2c1 | 97 | 81% (inactive) | 97% (inactive) | 90.4% (inactive) | 70.2% (inactive) | -5.28% (inactive) | 75.5 | 70.2 | 0.95% (inactive) | -5.08% (inactive) |
| COc1ccc(C2CC(C(F)(F)F)n3ncc(C(=O)NCc4cccnc4)c3N2)cc1OC (stereo not given) | 86.5 | 93% (inactive) | 86.5% (inactive) | 94.2% (inactive) | 91.1% (inactive) | 11.6% (inactive) | 79.5 | 91.1 | -4.47% (inactive) | 2.33% (inactive) |
| O=C(O)c1cccc(S(=O)(=O)N2CCOCC2)c1 | 118 | 121% (inactive) | 118% (inactive) | 95% (inactive) | 98.9% (inactive) | 3.4% (inactive) | 95.5 | 98.9 | -1.37% (inactive) | 11.3% (inactive) |
| COC(=O)c1ccccc1NC(=O)Cn1ccnc1 | 110 | 88.5% (inactive) | 110% (inactive) | 80.8% (inactive) | 97.7% (inactive) | -3.07% (inactive) | 101 | 97.7 | -2.3% (inactive) | 1.11% (inactive) |
| O=C(NCCC1=CCCCC1)C1CCN(S(=O)(=O)c2cccc3nsnc23)CC1 | 104 | 92.5% (inactive) | 104% (inactive) | 58.5% (inactive) | 96.5% (inactive) | 14.2% (inactive) | 82.4 | 96.5 | -5.33% (inactive) | 0.98% (inactive) |
| CCOc1c(C)cc2[nH]c(CCC(=O)O)nc2c1C | 123 | 103% (inactive) | 123% (inactive) | 95.4% (inactive) | 93.2% (inactive) | -1.08% (inactive) | 94.3 | 93.2 | -6.58% (inactive) | 14.4% (inactive) |
| O=C(CSc1nnc(CNC(=O)c2cccs2)o1)Nc1cccc(C(F)(F)F)c1 | 83.5 | 98.5% (inactive) | 83.5% (inactive) | 82.7% (inactive) | 92.8% (inactive) | 1.86% (inactive) | 90.9 | 92.8 | -0.13% (inactive) | -7% (inactive) |
| O=S(=O)(NC1=NCCC1)c1cccs1 | 106 | 94% (inactive) | 106% (inactive) | 114% (inactive) | 107% (inactive) | 15.3% (inactive) | 91.2 | 107 | -5.68% (inactive) | -2.67% (inactive) |
| C/C(N)=C(/C#N)C(=O)COC(=O)CCSc1ccccc1 | 97.5 | 89% (inactive) | 97.5% (inactive) | 84.4% (inactive) | 101% (inactive) | -0.045% (inactive) | 101 | 101 | -0.13% (inactive) | 4.59% (inactive) |
